PHOSPHO1 inh – PHOSPHO1 (human) inhibition; actives 1.1% (n = 290,000); AID 1565; Q8TCT1; recombinant PHOSPHO1, absorbance phosphatase assay; inhibition, % at 13.3 µM; in the data active = inhibition above about 60%
Target sequence (Q8TCT1 whole entry, looked up): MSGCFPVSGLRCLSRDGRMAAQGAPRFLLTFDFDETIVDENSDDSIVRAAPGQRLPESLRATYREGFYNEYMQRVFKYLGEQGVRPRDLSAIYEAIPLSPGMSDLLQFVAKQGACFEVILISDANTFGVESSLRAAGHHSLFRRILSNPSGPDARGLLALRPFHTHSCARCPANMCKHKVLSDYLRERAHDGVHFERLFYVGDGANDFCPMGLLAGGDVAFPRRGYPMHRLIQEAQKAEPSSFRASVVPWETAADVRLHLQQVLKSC
PfGluPho inh – PfG6PD (Plasmodium falciparum) enzyme inhibition | inhibition, % at 20 µM | PfGluPho enzyme, NADPH resazurin-diaphorase fluorescence | actives 0.78% (n = 350,000) | AID 504690;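 active = inhibition reaching at least a set limit at 20 µM in the primary screen, cut at about 59% in these data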;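 also: 0% = DMSO wells with substrate and 100% = DMSO wells lacking glucose-6-phosphate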
EP2 antag – inhibitors of human EP2 prostaglandin E2 receptor. P43116. C6 glioma cells expressing human EP2, cAMP TR-FRET; cells stimulated with saturating PGE2. inhibition, % at 25 µM. actives 0.52% (n = 260,000). AID 1422;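 active = percent inhibition above 40 after rounding to a whole number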;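 also: rat C6 glioma host cells with rolipram phosphodiesterase inhibitor present; the protocol text gives 20 µM as final concentration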
Tb hexokinase – blocks Trypanosoma brucei hexokinase 1 activity; actives 0.11% (n = 220,000); inhibition, % at 10 µM; AID 1430; recombinant TbHK1, G6PDH-coupled NADH A340;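 active = inhibition of 50% or more in the single-dose primary screen; inactive = inhibition below 50%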
HKDC1 inh – blocks human hexokinase HKDC1 activity | Q2TB90 | recombinant HKDC1, G6PDH/diaphorase resazurin coupled fluorescence | inhibition, % at 20 µM | actives 0.16% (n = 340,000);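 active = inhibition above about 35% when tested at 20 µM, limit read from the data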;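 also: plate controls were DMSO wells with enzyme for no effect and DMSO wells lacking enzyme for full effect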
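Assay system – recombinant HKDC1 (HK5) hexokinase enzyme, produced in-house · Input – HKDC1 at 5 µg/mL · Reagent – glucose plus 1 mM ATP as hexokinase substrates · Timing – 90 min reaction incubation at room temperature, dark · Measured by – G6PDH/diaphorase-coupled fluorescence, 1 mM NADP, 100 µM resazurin, 525/613 nm · Benchmarks – DMSO-enzyme wells negative, buffer-substituted wells positive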
EP2 mod – EP2 receptor (human) modulation. EP2-expressing cells, cAMP HTRF FRET, PGE2 co-stimulation. induction, % at 25 µM. actives 0.83% (n = 260,000);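 active = compounds whose cAMP rise, as percent of the full-agonist control response, exceeds 60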;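 also: rat C6 glioma line stably carrying human EP2 under a CMV promoter; the protocol text gives 20 µM as final concentration; 100% = response of wells given 1 µM PGE2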
HKDC1 act conf2 – confirmation of human HKDC1 activators. recombinant HKDC1, G6PDH/diaphorase resazurin fluorescence; hits give low values. shares compounds with HKDC1 inh. actives 14% (n = 740). inhibition, % at 20 µM;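 active = inhibition at or below a set negative limit, negative inhibition meaning the enzyme was activated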
The depositor's hits bear a star; · = no result given. Compounds with a hit are over-represented: about 2.5% of the library has one in this group of screens.

SMILES	PHOSPHO1 inh	PfGluPho inh	EP2 antag	Tb hexokinase	HKDC1 inh	EP2 mod	HKDC1 act conf2
O=C(O)CSc1cc(NS(=O)(=O)c2ccc(Br)cc2)c2ccccc2c1O	-55	100*	·	·	59*	·	37
CCOC(=O)c1cc2c(=Cc3ccc(N(C)C)cc3)c3ccccc3n2[n+]1C	·	50	·	·	37*	·	-8
COc1ccc(NC(=O)CSc2nnc(-c3ccc(OC)cc3)n2C)cc1	·	·	9	·	·	-5	·
CCCc1nc2oc3c(NCCOCCO)ncnc3c2c2c1COC(C)(C)C2	8	44	2	-4	39*	41	42
COC(=O)C1=C(C(C)=O)C(c2ccc(OC)cc2)n2nnnc2N1 (stereo not given)	·	·	3	·	·	22	·
CCCCN(CCCC)C(=S)N/N=C/c1c(C)[nH]n(-c2ccccc2)c1=O	-1	4	0	3	-41	-1	-65*
CCCc1nc2c(c(=O)c3ccccc3n2C)c(=O)n1-c1ccc(F)cc1	12	48	2	-4	51*	28	58
Cn1cnnc1SC1c2cccc3cccc(c23)C1NS(=O)(=O)c1ccccc1 (stereo not given)	-24	-50	4	33	-49	1	-64*
COc1ccccc1NC(=S)NN=C(C)c1ccccn1	·	25	·	·	-41	·	-61*
Cc1cccc(Cc2nnc(CCC(=O)N(C)Cc3ccncc3C)o2)c1	52	3	5	-1	-8	2	·
O=C(C(=O)N1CCCc2ccccc21)N1CCCc2ccccc21	-3	-5	7	0	-10	5	·
CCNC(=O)COC(=O)CNC(=O)c1cc(Cl)cc([N+](=O)[O-])c1	13	-4	11	35	-6	12	·
O=C(NC(=S)NNC(=O)c1ccccc1O)c1ccco1	16	-33	7	8	-44	17	15
COc1cccc(CN2CCc3c(nc(N4CCCCC4C)[nH]c3=O)C2)c1 (stereo not given)	·	·	·	·	·	-10	·
Cc1ccccc1C(=O)N1CCN(c2ccc(N)cc2Cl)CC1	·	·	4	·	·	-48	·
O=C(COC(=O)c1n[nH]c2ccccc12)c1cccc(Br)c1	61*	13	·	·	38*	·	-30*
Cc1nc2sc3c(NCc4ccco4)ncnc3c2c2c1COC(C)(C)C2	-24	62*	-11	-16	35*	5	37
CCN(CC)C(=O)c1c(NC(=O)c2ccccc2)sc(C)c1C	4	-5	6	-10	0	14	·
COc1ccc(CC(=O)N2CCC(O)(c3ncccc3C)CC2)cc1	·	·	·	·	·	5	·
Clc1ccccc1-c1nc(-c2ccncc2)no1	1	-5	10	-12	-3	-41	·
COCCNc1c(-c2ccc(N3CCCCC3)cc2)nc2cnccn12	·	·	8	·	·	-45	·
O=C(O)[C@H]1CN(C(=O)C2CCCO2)C[C@@H]1c1ccc(F)cc1 (stereo not given in full)	·	·	7	·	·	13	·
Cn1cnc([N+](=O)[O-])c1Sc1ccc(Br)cc1	-26	-7	12	-3	-58	19	-7
COc1ccc(-n2c(C)cc(C(=O)CCl)c2C)cc1	-19	-3	8	-2	35*	3	34
Cc1nc2ccccc2c(=O)n1CCCN1CCOCC1	43	4	4	-10	-2	34	·
SMILES	PHOSPHO1 inh	PfGluPho inh	EP2 antag	Tb hexokinase	HKDC1 inh	EP2 mod	HKDC1 act conf2
Cc1cc(C)n2nc(SCc3nnc(SCc4ccccc4Cl)s3)nc2n1	-15	19	17	1	41*	-3	43
CCOC(=O)Cn1c2ccc(F)cc2c2nc(C)sc21	-7	23	5	-7	-62	25	-37*
O=C(O)COc1ccc(/C=N/NC(=O)c2ccc(-c3csc(Nc4ccc(Cl)cc4)n3)cc2)cc1	10	30	7	-13	76*	19	24
O=C(CCCCCCN1C(=O)c2ccccc2C1=O)NC1CCCCC1	-14	-13	20	2	11	-16	·
COc1ccccc1OCC(=O)Nc1ccc(O)cc1C(=O)O	-14	-42	8	-4	-3	4	·
COc1ccc(N2CC(C(=O)Nc3ccccc3OC)CC2=O)cc1 (stereo not given)	·	·	13	·	·	-12	·

From PubChem
